ChEMBL document CHEMBL4049451, “Exploring the Role of N6-Substituents in Potent Dual Acting 5'-C-Ethyltetrazolyladenosine Derivatives: Synthesis, Binding, Functional Assays, and Antinociceptive Effects in Mice ∇” (J Med Chem, 2017)

Legend:
[1] = target: Adenosine receptors; A1 & A3 (Homo sapiens) (UniProt P30542+P0DMS8); assay: Selectivity ratio of Ki for recombinant human adenosine A3 receptor expressed in CHO cell membranes to Ki for recombinant human adenosine A1 receptor expressed in CHO cell membranes; assay type: cell-based
Summary of the method: (§1)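 CHO membranes with stable human A1, A2A, A3 or rat A3 (1000g then 100 000g spin, stored -80 °C). Competition: hA1 1 nM [3H]CCPA, nonspecific with 1 mM theophylline; hA2A 10 nM [3H]NECA; hA3 1 nM [3H]HEMADO; rA3 30 nM [3H]NECA; latter three nonspecific with 100 μM R-PIA.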

Adenosine receptor A2a [2] = target: T1, Adenosine receptor A2a (Homo sapiens, UniProt P29274); assay: Agonist activity at recombinant human adenosine A2A receptor expressed in CHO cell membranes assessed as stimulation of adenylyl cyclase activity relative to NECA; assay type: functional, cell-based
T1 sequence (P29274 whole entry): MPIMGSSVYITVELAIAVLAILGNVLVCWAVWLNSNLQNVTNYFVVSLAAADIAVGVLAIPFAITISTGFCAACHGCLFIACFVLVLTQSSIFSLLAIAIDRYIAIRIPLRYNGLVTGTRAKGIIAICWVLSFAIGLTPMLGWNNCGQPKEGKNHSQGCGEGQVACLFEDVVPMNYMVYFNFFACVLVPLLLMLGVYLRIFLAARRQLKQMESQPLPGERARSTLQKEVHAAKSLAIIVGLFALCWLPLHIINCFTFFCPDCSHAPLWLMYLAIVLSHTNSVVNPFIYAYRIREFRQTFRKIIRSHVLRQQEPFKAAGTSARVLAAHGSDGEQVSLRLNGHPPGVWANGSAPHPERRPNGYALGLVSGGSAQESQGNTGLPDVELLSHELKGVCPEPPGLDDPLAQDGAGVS
Summary of the method: (§2)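 hA2A or hA2B in CHO cell membranes (one high-speed spin, pellet in 50 mM Tris/HCl pH 7.4, used immediately); agonist stimulation of adenylyl cyclase gives EC50; partial agonism judged as efficacy against 100 μM NECA as full agonist. Geometric means, 95% confidence intervals, n = 3.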

[3] = target: T2, Adenosine receptor A1 (Homo sapiens) (UniProt P30542); assay: Agonist activity at recombinant human adenosine A1 receptor expressed in CHO cell membranes assessed as inhibition of forskolin-stimulated adenylyl cyclase activity after 10 mins relative to CCPA; assay type: functional, cell-based
T2 sequence (whole entry): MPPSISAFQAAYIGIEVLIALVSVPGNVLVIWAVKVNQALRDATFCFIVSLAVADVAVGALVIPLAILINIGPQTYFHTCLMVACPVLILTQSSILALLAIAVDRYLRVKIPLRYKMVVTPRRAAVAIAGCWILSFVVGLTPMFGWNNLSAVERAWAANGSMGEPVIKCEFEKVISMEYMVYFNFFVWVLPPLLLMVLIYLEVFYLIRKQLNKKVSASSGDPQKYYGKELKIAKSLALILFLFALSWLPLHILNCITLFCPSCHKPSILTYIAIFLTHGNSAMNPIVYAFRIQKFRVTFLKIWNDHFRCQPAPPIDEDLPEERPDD
Summary of the method: (§3)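 hA1 in CHO cell membranes (single high-speed spin, resuspended in 50 mM Tris/HCl pH 7.4, used immediately); agonist inhibition of forskolin-stimulated adenylyl cyclase; efficacy relative to CCPA as reference full agonist (100%). Geometric means with 95% confidence intervals, n = 3.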

Adenosine receptor A3 [4] = target: T3, Adenosine receptor A3 (Homo sapiens, UniProt P0DMS8); assay: Displacement of [3H]HEMADO from recombinant human adenosine […] receptor expressed in CHO cell membranes after 3 hrs by microbeta scintillation counting; summary of the method: as §1
T3 sequence (P0DMS8 whole entry): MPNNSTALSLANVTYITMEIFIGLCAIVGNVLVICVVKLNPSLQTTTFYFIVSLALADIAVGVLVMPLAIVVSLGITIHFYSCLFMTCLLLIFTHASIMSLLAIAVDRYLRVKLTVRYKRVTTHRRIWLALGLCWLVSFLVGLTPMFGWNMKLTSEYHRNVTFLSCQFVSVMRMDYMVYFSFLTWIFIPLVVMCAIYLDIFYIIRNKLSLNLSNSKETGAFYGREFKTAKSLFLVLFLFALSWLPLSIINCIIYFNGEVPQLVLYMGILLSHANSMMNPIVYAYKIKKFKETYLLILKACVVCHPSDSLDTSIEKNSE

Adenosine receptor A1 [5] = target: T4, Adenosine receptor A1 (Homo sapiens, UniProt P30542); assay: Agonist activity at recombinant human adenosine A1 receptor expressed in CHO cell membranes assessed as inhibition of forskolin-stimulated adenylyl cyclase activity after 10 mins in presence of [alpha-32P]ATP; assay type: functional, cell-based; summary of the method: as §3
T4 sequence (P30542 whole entry): T2 sequence (whole entry)

Adenosine receptor A1 [6] = target: T4, Adenosine receptor A1; assay: Displacement of [3H]CCPA from recombinant human adenosine A1 receptor expressed in CHO cell membranes after 3 hrs by microbeta scintillation counting; summary of the method: as §1
Adenosine receptor A2a [7] = target: T1, Adenosine receptor A2a; assay: Displacement of [3H]NECA from recombinant human adenosine A2A receptor expressed in CHO cell membranes after 3 hrs by microbeta scintillation counting; summary of the method: as §1
[8] = target: T5, Adenosine receptor A2b (Homo sapiens) (UniProt P29275); assay: Agonist activity at recombinant human adenosine A2B receptor expressed in CHO cell membranes assessed as stimulation of adenylyl cyclase activity relative to NECA; assay type: functional, cell-based; summary of the method: as §2
T5 sequence (whole entry): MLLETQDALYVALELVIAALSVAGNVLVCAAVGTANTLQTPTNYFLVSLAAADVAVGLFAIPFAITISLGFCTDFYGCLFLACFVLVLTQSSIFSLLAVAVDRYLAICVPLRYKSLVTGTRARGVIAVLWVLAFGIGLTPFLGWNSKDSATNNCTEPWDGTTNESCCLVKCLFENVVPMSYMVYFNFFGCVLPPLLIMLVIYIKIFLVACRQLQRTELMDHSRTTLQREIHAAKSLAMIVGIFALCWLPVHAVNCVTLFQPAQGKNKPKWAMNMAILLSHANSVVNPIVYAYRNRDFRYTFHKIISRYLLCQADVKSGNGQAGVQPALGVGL

Adenosine receptor A2a [9] = target: T1, Adenosine receptor A2a; assay: Agonist activity at recombinant human adenosine A2A receptor expressed in CHO cell membranes assessed as stimulation of adenylyl cyclase activity by [alpha-32P]ATP assay; assay type: functional, cell-based; summary of the method: as §2
Adenosine receptor A3 [10] = target: T3, Adenosine receptor A3; assay: Antagonist activity at recombinant human adenosine A3 receptor expressed in CHO cell membranes assessed as reversal of NECA-mediated inhibition of adenylyl cyclase activity after 10 mins by [alpha-32P]ATP assay; assay type: functional, cell-based
Adenosine receptor A2b = target: T6, Adenosine receptor A2b (Homo sapiens, UniProt P29275); assay: Agonist activity at recombinant human adenosine A2B receptor expressed in CHO cell membranes assessed as stimulation of adenylyl cyclase activity by [alpha-32P]ATP assay; assay type: functional, cell-based; summary of the method: as §2
T6 sequence (P29275 whole entry): T5 sequence (whole entry)

Homo sapiens [11] = species on record: Homo sapiens; assay: Selectivity ratio of Ki for recombinant human adenosine A2A receptor expressed in CHO cell membranes to Ki for recombinant human adenosine A1 receptor expressed in CHO cell membranes; assay type: cell-based; summary of the method: as §1
Homo sapiens [12] = species on record: Homo sapiens; assay: Selectivity ratio of Ki for recombinant human adenosine A2A receptor expressed in CHO cell membranes to Ki for recombinant human adenosine A3 receptor expressed in CHO cell membranes; assay type: cell-based; summary of the method: as §1
[13] = Selectivity ratio of Ki for recombinant rat adenosine A3 receptor expressed in CHO cell membranes to Ki for recombinant human adenosine A3 receptor expressed in CHO cell membranes; assay type: cell-based; summary of the method: as §1
Adenosine receptor A3 [14] = target: T7, Adenosine receptor A3 (Rattus norvegicus, UniProt P28647); assay: Displacement of [3H]NECA from recombinant rat adenosine A3 receptor expressed in CHO cell membranes after 3 hrs by microbeta scintillation counting; summary of the method: as §1
T7 sequence (P28647 whole entry): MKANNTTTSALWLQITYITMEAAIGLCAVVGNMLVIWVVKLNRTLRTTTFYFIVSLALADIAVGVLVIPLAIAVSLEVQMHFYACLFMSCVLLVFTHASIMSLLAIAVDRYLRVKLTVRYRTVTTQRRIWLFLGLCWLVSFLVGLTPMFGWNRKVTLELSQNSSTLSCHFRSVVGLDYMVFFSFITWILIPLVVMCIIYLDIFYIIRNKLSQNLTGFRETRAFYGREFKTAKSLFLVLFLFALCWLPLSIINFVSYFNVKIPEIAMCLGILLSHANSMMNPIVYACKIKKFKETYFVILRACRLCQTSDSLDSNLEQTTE

Compound | Ratio Ki [1] | Efficacy (Adenosine receptor A2a [2]) [%] | Efficacy [3] [%] | Ki (Adenosine receptor A3 [4]) [nM] | EC50 (Adenosine receptor A1 [5]) [nM] | Ki (Adenosine receptor A1 [6]) [nM] | Ki (Adenosine receptor A2a [7]) [nM] | Efficacy [8] [%] | EC50 (Adenosine receptor A2a [9]) [nM] | EC50 (Adenosine receptor A3 [10]) [nM] | EC50 (Adenosine receptor A2b) [nM] | Ratio Ki (Homo sapiens [11]) | Ratio Ki (Homo sapiens [12]) | Ratio Ki [13] | Ki (Adenosine receptor A3 [14]) [nM]
CCn1nnc([C@H]2O[C@@H](n3cnc4c(NCc5ccc(Cl)cc5F)nc(Cl)nc43)[C@H](O)[C@@H]2O)n1 | 0.29 | > 90 | > 90 | 5.17 | 539 | 17.6 | 881 | > 90 | 96.5 | 105 | > 30000 | 50 | 170 | – | –
CCn1nnc([C@H]2O[C@@H](n3cnc4c(NCc5ccco5)ncnc43)C(O)C2O)n1 (single isomer, unassigned) | 0.45 | > 90 | > 90 | 4.85 | 552 | 10.7 | 342 | > 90 | 54.3 | 125 | 1930 | 32 | 70 | 6.8 | 33.1
CCn1nnc([C@H]2O[C@@H](n3cnc4c(N)ncnc43)[C@H](O)[C@@H]2O)n1 | – | – | – | – | – | – | – | – | – | – | – | – | – | – | 228
CCn1nnc([C@H]2O[C@@H](n3cnc4c(NCC5CC5)nc(Cl)nc43)[C@H](O)[C@@H]2O)n1 | 0.66 | > 90 | > 90 | 0.313 | 7.21 | 0.454 | 329 | > 90 | 28.6 | 14.4 | 1960 | 725 | 1100 | – | –
CCn1nnc([C@H]2O[C@@H](n3cnc4c(NCc5cccc(Br)c5)ncnc43)C(O)C2O)n1 (single isomer, unassigned) | 0.4 | > 90 | > 90 | 0.393 | 45.1 | 0.95 | 24.5 | > 90 | 4.46 | 2.07 | 408 | 25 | 61 | 10 | 4.11
CCn1nnc([C@H]2O[C@@H](n3cnc4c(N)nc(Cl)nc43)[C@H](O)[C@@H]2O)n1 | – | – | – | – | – | – | – | – | – | – | – | – | – | – | 212
CCn1nnc([C@H]2O[C@@H](n3cnc4c(NCc5ccc(Cl)cc5F)ncnc43)C(O)C2O)n1 (single isomer, unassigned) | 1.09 | > 90 | > 90 | 4.67 | 230 | 4.28 | 252 | > 90 | 40.7 | 25.4 | 1290 | 59 | 54 | 4.8 | 22.6
CCn1nnc([C@H]2O[C@@H](n3cnc4c(NC5CC5)nc(Cl)nc43)[C@H](O)[C@@H]2O)n1 | 0.86 | – | – | 0.461 | 7.21 | 0.538 | 274 | – | 21.5 | 14.1 | 677 | 509 to 510 | 596 | – | –
CCn1nnc([C@H]2O[C@@H](n3cnc4c(NC)nc(Cl)nc43)[C@H](O)[C@@H]2O)n1 | – | – | – | – | – | – | – | – | – | – | – | – | – | – | 600
CCn1nnc([C@H]2O[C@@H](n3cnc4c(NCc5cccs5)nc(Cl)nc43)[C@H](O)[C@@H]2O)n1 | 0.26 | > 90 | > 90 | 1.59 | 222 | 6.02 | 286 | > 90 | 38.4 | 44.7 | 2140 | 47 | 180 | – | –
CCn1nnc([C@H]2O[C@@H](n3cnc4c(NCc5cccc(F)c5)nc(Cl)nc43)[C@H](O)[C@@H]2O)n1 | 0.13 | > 90 | > 90 | 0.806 | 239 | 6.04 | 242 | > 90 | 31.3 | 31.5 | 2230 | 40 | 299 | – | –
CCn1nnc([C@H]2O[C@@H](n3cnc4c(Nc5ccc(Cl)cc5F)ncnc43)[C@H](O)[C@@H]2O)n1 | – | – | – | – | – | – | – | – | – | – | – | – | – | – | 21.4
CCn1nnc([C@H]2O[C@@H](n3cnc4c(NCc5ccco5)nc(Cl)nc43)[C@H](O)[C@@H]2O)n1 | 0.17 | > 90 | > 90 | 1.31 | 341 | 7.64 | 663 | > 90 | 60.2 | 52.4 | 2570 | 87 | 506 | – | –
CCn1nnc([C@H]2O[C@@H](n3cnc4c(NCc5cccc(Cl)c5)nc(Cl)nc43)[C@H](O)[C@@H]2O)n1 | 0.14 | > 90 | > 90 | 0.387 | 116 | 2.71 | 110 | > 90 | 16 | 7.61 | 2390 | 40 | 282 | – | –
CCn1nnc([C@H]2O[C@@H](n3cnc4c(NCc5cccc(Br)c5)nc(Cl)nc43)[C@H](O)[C@@H]2O)n1 | 0.19 | > 90 | > 90 | 0.345 | 72.8 | 1.79 | 58.2 | > 90 | 13.3 | 9.64 | 1650 | 32 | 171 | – | –
